The values that follow come from ChEMBL document CHEMBL3390837, “Bridged tetrahydroisoquinolines as selective NADPH oxidase 2 (Nox2) inhibitors” (Medchemcomm, 2013).

Series [1] has as its target T1, NADPH oxidase 2 (Homo sapiens, UniProt P04839).
T1 sequence (P04839 whole entry): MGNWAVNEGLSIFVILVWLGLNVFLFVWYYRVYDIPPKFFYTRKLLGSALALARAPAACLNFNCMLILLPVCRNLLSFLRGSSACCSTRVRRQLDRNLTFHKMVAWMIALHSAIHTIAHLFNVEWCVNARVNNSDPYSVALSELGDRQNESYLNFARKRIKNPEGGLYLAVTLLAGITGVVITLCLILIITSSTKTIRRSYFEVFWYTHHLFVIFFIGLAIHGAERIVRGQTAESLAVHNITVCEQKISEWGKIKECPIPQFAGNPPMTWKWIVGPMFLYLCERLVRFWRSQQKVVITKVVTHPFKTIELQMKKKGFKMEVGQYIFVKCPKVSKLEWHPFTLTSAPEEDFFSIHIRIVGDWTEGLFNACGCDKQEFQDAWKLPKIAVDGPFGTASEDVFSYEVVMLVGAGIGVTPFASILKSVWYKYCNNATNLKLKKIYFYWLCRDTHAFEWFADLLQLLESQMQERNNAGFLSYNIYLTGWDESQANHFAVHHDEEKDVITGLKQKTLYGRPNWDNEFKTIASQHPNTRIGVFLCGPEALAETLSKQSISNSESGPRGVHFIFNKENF
Put plainly: Inhibition of full length human NOX2 transfected in COS 22 cells assessed as inhibition of Phorbol 12-myristate 13-acetate-stimulated ROS generation by chemiluminescence assay. In kind it is cell-based. The following applies: read-out: IC50. In short, it runs like this:
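COS-Nox2 (COS-7 stably expressing human p22phox, Nox2, p47phox, p67phox) plated in OPTIMEM at 2.5 x 10³ cells/well; 10 min at 37 °C in PBS with L-012, then stimulated with 5 µM PMA; luminescence followed over time; superoxide specificity checked with SOD 150 U/mL. IC50 by three-parameter non-linear fit, Hill slope 1, top/bottom fixed 100/0.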

A short description of series [2]: Cytotoxicity against african green monkey COS7 cells expressing human p22phox assessed as cell viability at 25 to 50 uM after 15 mins by luminogenic assay. To be noted: chlorocebus aethiops, cos-7, 0.25 h. In kind it is cell-based. In short, it runs like this:
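COS-22 cells plated at 2.5 x 10³ cells/well in OPTIMEM, exposed 15 min to compounds at various concentrations; dead-cell protease release read with luminogenic AAF peptide substrate, signal before and after digitonin used to derive % dead; reported as % live cells (100 − % dead) per well.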

Series [3] deals with Xanthine dehydrogenase/oxidase (Bos taurus, UniProt P80457). The series is described as follows: Inhibition of bovine milk xanthine oxidase assessed as hypoxanthine-stimulated ROS generation by measuring H2O2 production at 25 to 50 uM by fluorescence assay. To be noted: cattle.
Another series has as its target T2, NADPH oxidase 4 (Homo sapiens, UniProt Q9NPH5).
T2 sequence (Q9NPH5 whole entry): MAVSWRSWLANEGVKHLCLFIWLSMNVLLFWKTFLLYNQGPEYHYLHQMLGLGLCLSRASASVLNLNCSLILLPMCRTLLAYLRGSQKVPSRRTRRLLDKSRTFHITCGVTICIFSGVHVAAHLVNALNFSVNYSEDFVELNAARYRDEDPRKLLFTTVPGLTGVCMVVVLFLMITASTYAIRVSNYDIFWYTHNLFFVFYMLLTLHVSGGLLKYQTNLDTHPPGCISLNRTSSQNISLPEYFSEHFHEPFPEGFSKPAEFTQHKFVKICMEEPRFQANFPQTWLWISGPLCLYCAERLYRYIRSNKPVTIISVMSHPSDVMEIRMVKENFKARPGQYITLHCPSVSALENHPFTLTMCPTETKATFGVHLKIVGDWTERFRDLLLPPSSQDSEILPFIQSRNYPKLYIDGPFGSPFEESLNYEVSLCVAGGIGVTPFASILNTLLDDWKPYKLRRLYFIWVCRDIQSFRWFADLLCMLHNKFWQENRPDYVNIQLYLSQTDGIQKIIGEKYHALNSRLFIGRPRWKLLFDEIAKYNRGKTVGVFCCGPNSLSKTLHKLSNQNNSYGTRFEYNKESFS
The series is described as follows: Inhibition of full length human NOX4 transfected in COS 22 cells assessed as inhibition of ROS generation by measuring H2O2 production by fluorescence assay. The following applies: read-out: IC50.

Another series has as its target T3, NADPH oxidase 5 (Homo sapiens, UniProt Q96PH1).
T3 sequence (Q96PH1 whole entry): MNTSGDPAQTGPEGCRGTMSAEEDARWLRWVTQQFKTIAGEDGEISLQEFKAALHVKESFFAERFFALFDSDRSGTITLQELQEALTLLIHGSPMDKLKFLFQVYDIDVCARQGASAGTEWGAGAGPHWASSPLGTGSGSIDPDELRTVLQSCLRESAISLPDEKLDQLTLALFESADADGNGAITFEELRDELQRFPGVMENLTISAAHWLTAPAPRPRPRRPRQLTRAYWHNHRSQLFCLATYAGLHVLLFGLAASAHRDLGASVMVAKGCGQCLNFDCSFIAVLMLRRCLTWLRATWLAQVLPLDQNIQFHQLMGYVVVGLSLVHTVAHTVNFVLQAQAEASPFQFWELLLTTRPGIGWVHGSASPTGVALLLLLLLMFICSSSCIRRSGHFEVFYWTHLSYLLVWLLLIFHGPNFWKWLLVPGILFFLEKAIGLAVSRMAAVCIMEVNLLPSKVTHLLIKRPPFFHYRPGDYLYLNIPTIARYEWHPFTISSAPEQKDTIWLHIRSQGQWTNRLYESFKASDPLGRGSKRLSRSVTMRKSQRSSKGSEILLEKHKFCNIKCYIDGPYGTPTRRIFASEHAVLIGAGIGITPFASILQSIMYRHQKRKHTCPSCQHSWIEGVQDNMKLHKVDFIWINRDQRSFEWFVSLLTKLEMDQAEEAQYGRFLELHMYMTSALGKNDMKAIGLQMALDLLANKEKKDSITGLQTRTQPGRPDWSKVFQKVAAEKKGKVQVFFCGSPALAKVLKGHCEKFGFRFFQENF
Put plainly: Inhibition of full length human NOX5 transfected in HEK cells assessed as inhibition of ionomycin-stimulated ROS generation by chemiluminescence assay. In kind it is cell-based, HEK293. The essentials:
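HEK-Nox5 cells at 5 × 10⁴ cells/well in OPTIMEM, 10 min at 37 °C in PBS with L-012, then stimulated with 1 µM PMA/0.1 µM ionomycin; luminescence over time; SOD 150 U/mL used to confirm superoxide specificity. IC50 by three-parameter fit, Hill slope 1, top/bottom fixed 100/0.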

Series [4] deals with T1, NADPH oxidase 2. The series is described as follows: Inhibition of full length human NOX2 transfected in COS 22 cells assessed as inhibition of Phorbol 12-myristate 13-acetate-stimulated ROS generation by measuring H2O2 production by fluorescence assay in presence of superoxide dismutase. Format: cell-based. To be noted: read-out: IC50. The essentials:
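Intact COS-Nox2 cells in Hepes pH 7.4 buffer with 0.1 mM Amplex Red, 0.32 U/ml HRP and 150 U/mL SOD, drug 15 min at 37 °C; started with 5 µM PMA; fluorescence monitored 1 h at 37 °C; rate as RFU/min minus unstimulated cells; % of vehicle control.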

The target in the next series is T4, NADPH oxidase 1 (Homo sapiens, UniProt Q9Y5S8).
T4 sequence (Q9Y5S8 whole entry): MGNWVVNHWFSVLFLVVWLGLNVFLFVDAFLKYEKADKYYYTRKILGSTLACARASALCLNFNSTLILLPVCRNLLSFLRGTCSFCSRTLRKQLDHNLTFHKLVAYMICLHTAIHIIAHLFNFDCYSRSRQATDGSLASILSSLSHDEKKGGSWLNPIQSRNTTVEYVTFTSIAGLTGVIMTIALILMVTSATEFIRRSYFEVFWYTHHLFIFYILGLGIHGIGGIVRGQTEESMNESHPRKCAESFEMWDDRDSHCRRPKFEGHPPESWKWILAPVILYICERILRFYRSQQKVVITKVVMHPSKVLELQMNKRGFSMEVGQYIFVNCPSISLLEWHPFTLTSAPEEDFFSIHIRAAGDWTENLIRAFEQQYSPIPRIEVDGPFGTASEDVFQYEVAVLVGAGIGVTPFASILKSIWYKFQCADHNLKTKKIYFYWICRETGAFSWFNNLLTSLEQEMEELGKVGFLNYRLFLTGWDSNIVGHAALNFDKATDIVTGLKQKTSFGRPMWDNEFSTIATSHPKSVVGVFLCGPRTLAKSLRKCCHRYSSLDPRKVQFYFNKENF
The series is described as follows: Inhibition of full length human NOX1 transfected in COS 22 cells assessed as inhibition of constitutive ROS generation by chemiluminescence assay. The following applies: read-out: IC50.

The IC50 is the concentration needed to halve the response being measured.

The structures appear in SMILES notation.

Xanthine dehydrogenase/oxidase, sequence (P80457 whole entry): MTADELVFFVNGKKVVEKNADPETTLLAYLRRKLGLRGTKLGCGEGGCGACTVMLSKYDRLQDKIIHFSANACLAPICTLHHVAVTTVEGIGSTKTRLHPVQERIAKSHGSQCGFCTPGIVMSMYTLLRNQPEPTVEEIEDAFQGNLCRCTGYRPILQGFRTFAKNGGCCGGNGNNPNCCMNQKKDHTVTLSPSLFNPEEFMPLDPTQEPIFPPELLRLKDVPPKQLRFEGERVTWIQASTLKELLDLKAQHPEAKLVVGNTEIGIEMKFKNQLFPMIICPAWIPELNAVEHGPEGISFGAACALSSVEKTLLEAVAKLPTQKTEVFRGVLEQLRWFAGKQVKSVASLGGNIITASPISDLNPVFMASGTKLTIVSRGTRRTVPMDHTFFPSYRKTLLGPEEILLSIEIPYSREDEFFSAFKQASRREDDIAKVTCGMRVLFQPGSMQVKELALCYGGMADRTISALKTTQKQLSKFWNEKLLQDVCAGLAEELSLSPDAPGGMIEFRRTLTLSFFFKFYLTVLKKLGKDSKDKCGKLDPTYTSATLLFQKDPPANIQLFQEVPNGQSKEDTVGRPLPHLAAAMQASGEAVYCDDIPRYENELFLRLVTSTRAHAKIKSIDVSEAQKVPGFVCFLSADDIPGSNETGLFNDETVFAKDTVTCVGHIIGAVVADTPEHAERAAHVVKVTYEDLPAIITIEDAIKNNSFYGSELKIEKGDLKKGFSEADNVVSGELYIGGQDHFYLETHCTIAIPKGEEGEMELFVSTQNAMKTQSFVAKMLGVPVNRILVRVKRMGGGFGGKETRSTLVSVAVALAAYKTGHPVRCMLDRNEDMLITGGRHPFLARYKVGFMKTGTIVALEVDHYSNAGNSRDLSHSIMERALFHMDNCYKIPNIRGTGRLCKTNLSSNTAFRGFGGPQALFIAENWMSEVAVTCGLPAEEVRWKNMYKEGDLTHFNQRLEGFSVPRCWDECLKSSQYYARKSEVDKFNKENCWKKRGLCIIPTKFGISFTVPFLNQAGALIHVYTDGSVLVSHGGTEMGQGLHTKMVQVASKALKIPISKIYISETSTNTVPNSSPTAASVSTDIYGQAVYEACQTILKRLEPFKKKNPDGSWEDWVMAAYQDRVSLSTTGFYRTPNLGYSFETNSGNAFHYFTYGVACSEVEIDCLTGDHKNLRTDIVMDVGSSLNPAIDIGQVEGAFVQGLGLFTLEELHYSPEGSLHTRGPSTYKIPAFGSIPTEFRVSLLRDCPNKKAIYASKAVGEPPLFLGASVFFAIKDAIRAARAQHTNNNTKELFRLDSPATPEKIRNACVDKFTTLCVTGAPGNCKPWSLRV

Consider `CC(C)C[C@@H]1N[C@H]2CC(C)(C)[C@@H]1c1c(Br)cccc12` (racemic), for which the IC50 on NADPH oxidase 2 [1] was 31 µM; at NADPH oxidase 4 it was greater than 100 µM; at NADPH oxidase 5, 18 µM; on NADPH oxidase 2 [4], 78 µM; at NADPH oxidase 1, 32 µM. Further, in series [2], the Activity entry is “Non-toxic”. In addition, the “inhibition (INH)” value in series [3] is on record as “Not Active”.
On to `C=C(C)C[C@H]1[C@H]2c3c(-c4ccc(Cl)c(Cl)c4)cccc3[C@H](CC2(C)C)N1CCCCC` (racemic), for which the IC50 at NADPH oxidase 2 [1] is greater than 100 µM; on NADPH oxidase 4, greater than 100 µM; at NADPH oxidase 5, greater than 100 µM; on NADPH oxidase 2 [4], 79 µM; at NADPH oxidase 1 it was greater than 100 µM. The “inhibition (INH)” value in series [3] is given as “Not Active”.
As for `C=C(C)C[C@H]1[C@H]2c3c(Br)cccc3[C@H](CC2(C)C)N1Cc1cccc(F)c1` (racemic), the IC50 was 68 µM on NADPH oxidase 2 [1]; greater than 100 µM on NADPH oxidase 4; 79 µM on NADPH oxidase 5; 51 µM on NADPH oxidase 2 [4]; greater than 100 µM on NADPH oxidase 1. Further, the “inhibition (INH)” value in series [3] is “Not Active”.
